Common to all, as to assay type: functional
Assay [1] is described as follows: Chaperone like activity at heat-induced citrate synthase aggregation assessed as aggregation at 100 uM incubated for 5 mins followed by heat stimulation for 3 mins in 43 degC and measured after 60 mins by fluorimetric analysis (reference value: 100%). As to conditions: time 68.0 min. An outline of the steps: (§1)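 Thermal aggregation of citrate synthase (150 nM). Peptides were brought to 43 °C in buffer, and CS was added once the temperature had equilibrated. Light scattering at 360 nm was monitored over time. CS with 1% DMSO was set as 100% aggregation, with an Hsp27 (600 nM) chaperone reference run on the same day. Mean ± SEM of at least two or three independent experiments.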

Assay [2] in a line: Chaperone like activity at heat-induced citrate synthase aggregation assessed as aggregation at 0.6 uM incubated for 5 mins followed by heat stimulation for 3 mins in 43 degC and measured after 60 mins by fluorimetric analysis (reference value: 100%). As to conditions: time 68.0 min. Put shortly: as §1
The nature of assay [3]: Chaperone like activity at kappa-casein amyloid formation at 10 to 200 uM measured upto 21 hrs by fluorescence based assay. Particulars: dose 10-200 µM, time hrs <=21.
Assay [4] can be described thus: Chaperone like activity at heat-induced citrate synthase aggregation assessed as aggregation at 200 uM incubated for 5 mins followed by heat stimulation for 3 mins in 43 degC and measured after 60 mins by fluorimetric analysis (reference value: 100%). As to conditions: time 68.0 min. Put shortly: as §1
A short description of assay [5]: Chaperone like activity at Gdn-Cl/DTT-induced citrate synthase aggregation assessed as aggregation at 200 uM incubated for 5 mins followed by heat stimulation for 3 mins in 43 degC and measured after 60 mins by fluorimetric analysis (reference value: 100%). As to conditions: time 68.0 min. Put shortly:
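Citrate synthase (150 nM) unfolded with guanidine chloride and DTT at room temperature, then a small aliquot diluted into refolding buffer with peptide (200 μM) or Hsp27 (600 nM). Aggregation followed by light scattering for 1 h. The 1% DMSO control at 1 h was taken as 100% aggregation. Mean ± SEM of at least two independent experiments.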

The nature of assay [6]: Chaperone like activity at heat-induced citrate synthase aggregation assessed as aggregation at 30 uM incubated for 5 mins followed by heat stimulation for 3 mins in 43 degC and measured after 60 mins by fluorimetric analysis (reference value: 100%). Particulars: time 68.0 min. Put shortly:
as §1

The nature of assay [7]: Chaperone like activity at heat-induced citrate synthase aggregation assessed as aggregation at 60 uM incubated for 5 mins followed by heat stimulation for 3 mins in 43 degC and measured after 60 mins by fluorimetric analysis (reference value: 100%). As to conditions: time 68.0 min. Put shortly: as §1
Assay [8] in a line: Chaperone like activity at heat-induced citrate synthase aggregation assessed as aggregation at 150 uM incubated for 5 mins followed by heat stimulation for 3 mins in 43 degC and measured after 60 mins by fluorimetric analysis (reference value: 100%). As to conditions: time 68.0 min. Put shortly: as §1
Assay [9] can be described thus: Chaperone like activity at heat-induced citrate synthase aggregation assessed as aggregation at 1.2 uM incubated for 5 mins followed by heat stimulation for 3 mins in 43 degC and measured after 60 mins by fluorimetric analysis (reference value: 100%). As to conditions: time 68.0 min. An outline of the steps:
as §1

The nature of assay [10]: Chaperone like activity at heat-induced citrate synthase aggregation assessed as aggregation incubated for 5 mins followed by heat stimulation for 3 mins in 43 degC and measured after 60 mins by fluorimetric analysis relative to control. As to conditions: time 68.0 min. An outline of the steps:
as §1

Assay [11] is described as follows: Chaperone like activity at kappa-casein amyloid formation at 200 uM measured upto 21 hrs by fluorescence based assay. Particulars: time hrs <=21.

In ChEMBL document CHEMBL4706741, “De Novo Design, Synthesis, and Mechanistic Evaluation of Short Peptides That Mimic Heat Shock Protein 27 Activity” (ACS Med Chem Lett, 2021) one finds Activity data, which are given here for 14 molecules.

Activity calls are given as the source filed them. The rule behind the calls is not given here. Where a SMILES comes first, the peptide text is derived from it.

As for `N[C@@H](CO)C(=O)N[C@@H](Cc1c[nH]c2ccccc12)C(=O)N[C@@H](CC(=O)O)C(=O)N1CCC[C@H]1C(=O)N[C@@H](Cc1ccccc1)C(=O)O`, the Activity was 23% in assay [1]; 92% in [2]; 46% in assay [4]; 63% in [5]; 73% in assay [6]; 63% in [7]. The results for the Activity in assay [8], in assay [9] and in [10] were 15%, 75% and “Dose-dependent effect”, respectively. The result in [3] was inactive.

In the case of `N[C@H](CO)C(=O)N[C@H](Cc1c[nH]c2ccccc12)C(=O)N[C@H](CC(=O)O)C(=O)N1CCC[C@@H]1C(=O)N[C@H](Cc1ccccc1)C(=O)O`, in [4], the Activity worked out at 90%.

In the case of `N[C@@H](Cc1c[nH]c2ccccc12)C(=O)N[C@@H](CC(=O)O)C(=O)N1CCC[C@H]1C(=O)N[C@@H](Cc1ccccc1)C(=O)O` (H-WDPF-OH), the Activity in [4] worked out at 115%.

On to H-AWDPF-OH, for which the Activity in assay [4] was found to be 96%.

In the case of H-DWDPF-OH, in assay [4], the Activity stood at 110%.

Turning to H-GPSWDPFRDW-OH, the Activity in assay [4] was 46%; in [10], “Dose-dependent effect”. Besides, in [11], the result was inactive.

With H-SADPF-OH, the Activity in [4] is 86%.

On to H-SWAPF-OH, for which, in assay [4], the Activity came out at 81%.

As to H-SWDAF-OH, in assay [4], the Activity was determined as 80%.

For the molecule H-SWDPA-OH, the Activity in assay [4] was determined as 78%.

Consider H-SWDPFR-OH, for which the Activity in assay [4] stood at 96%.

For H-SWDPFRD-OH, the results for the Activity in [4] and in assay [5] were 57% and 52%, respectively.

On to H-SWDPFRDW-OH, for which the Activity was 13% in assay [4], 0% in assay [5] and “Dose-dependent effect” in assay [10].

As for H-WDPFR-OH, the Activity in assay [4] was determined as 98%.
